Ten compounds from publication PMC2193327 (The Journal of Experimental Medicine, 2001) can be followed below.

pIC50: −log10 of the molar value. No end group written: not given here.

The experiment has as its target HLA-B*3501 (Homo sapiens, UniProt P01889, A329T/A93T/A95T/C349S/D201E/D98Y/E176V/E187L/E204Q/E69T/I218V/K202T/L119I/Q94N/R155S/R180L/S121R/S35A/S48A/T118I/V127L/V306I/V36M/Y140S/Y91F). The experiment is classed as binding. A digest of the protocol:
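Human 721.221 cells expressing HLA-B*3501 were stripped of bound peptides with mild acid (pH 3.2). They were incubated overnight at 4°C with fluorescein-labelled reference peptide LPSC(FL)ADVEF (250 nM fixed) plus competitor peptides (>80% HPLC purity) from 50 to 0.09 μM. After washing, bound labelled peptide was measured by flow cytometry. IC50 (50% inhibition of reference binding) was taken from exponential regression curves.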

The compound `CC(C)C[C@H](NC(=O)CNC(=O)[C@@H](NC(=O)[C@@H](NC(=O)[C@H](C)NC(=O)[C@@H]1CCCN1C(=O)[C@@H](N)CC(C)C)C(C)C)C(C)C)C(=O)N[C@@H](CO)C(=O)N1CCC[C@H]1C(=O)NCC(=O)N[C@@H](CCC(=O)O)C(=O)N[C@@H](CCC(N)=O)C(=O)N[C@@H](CCC(=O)O)C(=O)N[C@@H](Cc1ccc(O)cc1)C(=O)O` [LPAVVGLSPGEQEY] gave a pIC50 of 5.51.
The result for APAVVGLSPGEQEY [APAVVGLSPGEQEY] reads 5.55; that for “FPSDSWCYF [FPSDSWCYF, reference compound]”, 5.39.
Take LAAVVGLSAGEQEY [LAAVVGLSAGEQEY]: the negative-log IC50 (pIC50) is 5.77.
As for LAAVVGLSPGEQEY [LAAVVGLSPGEQEY], the negative-log IC50 (pIC50) is 5.59.
The result for LGAVVGLSPGEQEY [LGAVVGLSPGEQEY] reads 4.76.
In turn, LMAVVGLSPGEQEY [LMAVVGLSPGEQEY] showed a pIC50 of 5.19.
LPAVVGASPGEQEY [LPAVVGASPGEQEY] had a negative logarithm of the IC50 (pIC50) of 5.89.
The figure for LPAVVGLSAGEQEY [LPAVVGLSAGEQEY] is 5.96; for LWAVVGLSPGEQEY [LWAVVGLSPGEQEY] it is 5.33.
